Assay results pooled from the literature.
CHEK2: Serine/threonine-protein kinase Chk2 (CHEK2, Homo sapiens, UniProt O96017)
SLC6A2: Sodium-dependent noradrenaline transporter (SLC6A2, Homo sapiens, UniProt P23975)
MPO: Myeloperoxidase (MPO, Homo sapiens, UniProt P05164)

COc1ccc2oc(-c3ccc4nc(N)oc4c3)c/c(=N\c3ccccc3NC(=O)CCN)c2c1 — remaining binding (CHEK2; binding; 1 µM): 76%
O[C@@H]1[C@H](O)[C@@H]2C[C@@H]2[C@H]1n1cnc2c(NCCC3CC3)ncnc21 — inhibition (SLC6A2; transporter uptake, inhibitor, radiometric; HEK293; 10 µM): 0%
CC(C)OCCn1c(=S)[nH]c(=O)c2[nH]ccc21 — remaining activity (MPO; enzyme activity, inhibitor; 0.156 µM): 93.7%
CNc1nc(I)nc2c1ncn2[C@H]1[C@H](O)[C@H](O)[C@]2(CC#N)C[C@H]12 — inhibition (SLC6A2; ligand displacement, radioligand; 10 µM): -6%
CCCCC(=O)Nc1ccc(-c2ccc3ncn(CCC)c(=O)c3c2)cn1 — remaining binding (CHEK2; binding, competition with immobilised ligand; 0.5 µM): 96%
C1=C/COCc2cc(ccc2OCCN2CCCC2)Nc2nccc(n2)-c2cccc(c2)COC/1 — remaining binding (Fibroblast growth factor receptor 1 (FGFR1, Homo sapiens, UniProt P11362); binding; 0.1 µM): 88%
Cc1cc(O)c(-c2ccc([C@@H](C)CN(C)C)cc2)c2c1[nH]c(=O)c1sccc12 — inhibition (Peripheral plasma membrane protein CASK (CASK, Homo sapiens, UniProt O14936); cell-free assay, inhibitor; 0.1 µM, lysate): 3.12%
NC/C(=C\F)COc1cccc(Cn2c(=S)[nH]c(=O)c3[nH]cnc32)c1 — inhibition (MPO; enzyme activity, inhibitor, fluorescence; 3 µM): 99.7%
N#CC[C@@]12C[C@@H]1[C@@H](n1cnc3c(NCc4cccc(Cl)c4)nc(C#Cc4ccc(Cl)s4)nc31)[C@H](O)[C@@H]2O — inhibition (SLC6A2; ligand displacement, radioligand; 10 µM): 76%
